Experimental data reported in ChEMBL document CHEMBL1125868, “Antidopaminergic effects of the stereoisomers of N-[(1-alkyl-2- pyrrolidinyl)methyl]-5-sulfamoylbenzamides and -2,3-dihydrobenzofuran-7-carboxamides” (J Med Chem, 1991).

What was measured:
[1] = tested on: Dopamine receptor (Mus musculus); assay: Inhibitory effects on the hyperactivity against dopamine receptor after peroral administration
Mus musculus = assay: Ability to inhibit apomorphine induced hyperactivity in mice after intraperitoneal administration; type: functional; conditions: ip
Summary of the method: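 Male mice in groups of three, dosed ip 1 h before apomorphine HCl 0.5 mg/kg sc. Motor activity counted for 20 min right after apomorphine.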

D(2) dopamine receptor = D(2) dopamine receptor (Rattus norvegicus, UniProt P61169); assay: Binding affinity towards dopamine receptor D2 using as [3H]-spiperone radioligand.
Sequence of D(2) dopamine receptor (P61169 whole entry): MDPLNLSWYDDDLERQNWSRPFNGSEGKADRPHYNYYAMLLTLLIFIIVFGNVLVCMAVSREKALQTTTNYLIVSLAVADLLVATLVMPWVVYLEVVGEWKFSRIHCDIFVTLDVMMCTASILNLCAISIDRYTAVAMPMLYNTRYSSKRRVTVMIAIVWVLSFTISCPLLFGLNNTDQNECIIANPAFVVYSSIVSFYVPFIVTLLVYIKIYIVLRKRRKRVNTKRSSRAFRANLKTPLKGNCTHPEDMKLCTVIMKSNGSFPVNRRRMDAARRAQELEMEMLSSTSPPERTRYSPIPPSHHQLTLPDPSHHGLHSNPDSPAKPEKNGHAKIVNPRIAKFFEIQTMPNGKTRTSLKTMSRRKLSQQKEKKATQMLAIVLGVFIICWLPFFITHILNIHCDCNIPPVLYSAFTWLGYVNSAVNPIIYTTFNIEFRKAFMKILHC
Summary of the method: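 Rat striatal membranes washed in 50 mM Tris-HCl pH 7.7, then resuspended in 50 mM Tris-HCl pH 7.1 with NaCl, KCl, CaCl2, MgCl2, ascorbate and 10 μM pargyline, preincubated 10 min at 37 °C. Incubated with [3H]spiperone (0.2 nM final) for 20 min at 37 °C, then filtered. IC50 read from concentration-inhibition curves.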

ED50 [1]	Ki (D(2) dopamine receptor)	SMILES	ED50 (Mus musculus)
87.3 mg/kg	21 nM	CCN1CCC[C@H]1CNC(=O)c1cc(S(N)(=O)=O)cc2c1O[C@H](C)C2	11 mg/kg
–	9.4 nM	CCCCN1CCC[C@@H]1CNC(=O)c1cc(S(N)(=O)=O)cc2c1O[C@@H](C)C2	3.7 mg/kg
–	–	CCCCN1CCC[C@@H]1CNC(=O)c1cc(S(N)(=O)=O)cc2c1O[C@H](C)C2	11.6 mg/kg
> 100 mg/kg	1400 nM	CCCCCCN1CCC[C@H]1CNC(=O)c1cc(S(N)(=O)=O)ccc1OC	> 100 mg/kg
–	650 nM	CCN1CCC[C@@H]1CNC(=O)c1cc(S(N)(=O)=O)cc2c1O[C@H](C)C2	145 mg/kg
135 mg/kg	51 nM	CCCCN1CCC[C@H]1CNC(=O)c1cc(S(N)(=O)=O)ccc1OC	49.2 mg/kg
–	–	CCCCCCN1CCC[C@H]1CNC(=O)c1cc(S(N)(=O)=O)cc2c1O[C@@H](C)C2	> 100 mg/kg
60.3 mg/kg	9.6 nM	CCN1CCC[C@H]1CNC(=O)c1cc(S(N)(=O)=O)cc2c1O[C@@H](C)C2	5.7 mg/kg
–	–	CCN1CCC[C@@H]1CNC(=O)c1cc(S(N)(=O)=O)ccc1OC	> 250 mg/kg
–	6.7 nM	CCCCCCN1CCC[C@@H]1CNC(=O)c1cc(S(N)(=O)=O)cc2c1O[C@@H](C)C2	12.2 mg/kg
–	210 nM	CCCCN1CCC[C@H]1CNC(=O)c1cc(S(N)(=O)=O)cc2c1O[C@H](C)C2	72.1 mg/kg
–	–	CCN1CCC[C@H]1CNC(=O)c1cc(S(N)(=O)=O)ccc1OC [LEVOSULPIRIDE]	9.3 mg/kg
184 mg/kg	230 nM	CCCCN1CCC[C@@H]1CNC(=O)c1cc(S(N)(=O)=O)ccc1OC	92.3 mg/kg
–	95 nM	CCCCN1CCC[C@H]1CNC(=O)c1cc(S(N)(=O)=O)cc2c1O[C@@H](C)C2	38.8 mg/kg
65 mg/kg	59 nM	CCCCCCN1CCC[C@@H]1CNC(=O)c1cc(S(N)(=O)=O)ccc1OC	28.2 mg/kg
419 mg/kg	400 nM	CCN1CCC[C@@H]1CNC(=O)c1cc(S(N)(=O)=O)cc2c1O[C@@H](C)C2	71.7 mg/kg
